The source of these data is ChEMBL document CHEMBL4251549, “Design, synthesis and biological evaluation of nitrogen-containing macrocyclic bisbibenzyl derivatives as potent anticancer agents by targeting the lysosome” (Eur J Med Chem, 2017).

Assay type in all cases: functional, cell-based
The subject of test [1] is A549. The experiment in a line: Antiproliferative activity in human A549 cells after 48 hrs by MTT assay. The settings on record: A549, 48 h. In short, it runs like this:
(§1)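 Cells exposed to compound for 48 h. Viability read by MTT, with absorbance of the solubilised MTT product at 570 nm. IC50 derived from at least three independent experiments.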

Test [2] has as its system MCF7. The experiment in a line: Antiproliferative activity in human MCF7 cells after 48 hrs by MTT assay. The settings on record: MCF7, 48 h. In short, it runs like this:
as §1
On the technique in general: Tetrazolium dyes change colour on reduction, which living cells bring about.

Test [3] relates to K562. Description: Antiproliferative activity in human K562 cells after 48 hrs by MTT assay. The following applies: K562, 48 h. In short, it runs like this:
as §1

The IC50 is the midpoint of a concentration-inhibition curve. A higher IC50 goes with a need for much substance. Regarding `Oc1ccc2cc1Oc1ccc(cc1)CCc1cccc(OCCN3CCCCC3)c1-c1ccc(cc1O)CC2`, the IC50 in test [1] is 2.13 µM; in test [2] it was 2.49 µM; in test [3] it was 2.31 µM.

Turning to `CCCCN(CCCC)Cc1ccc2c(c1O)-c1ccc(cc1O)CCc1ccc(O)c(c1)Oc1ccc(cc1)CC2`, the half-inhibitory concentration (IC50) in test [1], in test [2] and in test [3] was greater than 20 µM throughout.

As for `CC(=O)Nc1cc2cc(c1OC(C)=O)Oc1ccc(cc1)CCc1cccc(OC(C)=O)c1-c1ccc(cc1OC(C)=O)CC2`, the IC50 in test [1], in test [2] and in test [3] was greater than 20 µM each time.

Regarding `CN(C)c1cc2cc(c1O)Oc1ccc(cc1)CCc1cccc(O)c1-c1ccc(cc1O)CC2`, the IC50 in test [1], in test [2] and in test [3] was greater than 20 µM in each case.

Turning to `CCN(CC)Cc1ccc2c(c1O)-c1ccc(cc1O)CCc1ccc(O)c(c1)Oc1ccc(cc1)CC2`, the IC50 in test [1] was found to be 5.74 µM; in test [2] it was 7.59 µM; in test [3], 7.86 µM.

Consider `Oc1ccc2cc1Oc1ccc(cc1)CCc1ccc(CN3CCC(O)CC3)c(O)c1-c1ccc(cc1O)CC2`, for which the values for the 50% inhibitory concentration (IC50) in test [1], in test [2] and in test [3] were 5.74 µM, 9.05 µM and 7.07 µM, respectively.

In the case of `CCN(CC)CCOc1ccc2cc1Oc1ccc(cc1)CCc1cccc(OCCN(CC)CC)c1-c1ccc(cc1OCCN(CC)CC)CC2`, the 50% inhibitory concentration (IC50) in test [1] came out at 0.78 µM; in test [2] it was 0.56 µM; in test [3], 0.65 µM.

In the case of `CN(C)CCCOc1ccc2cc1Oc1ccc(cc1)CCc1cccc(OCCCN(C)C)c1-c1ccc(cc1OCCCN(C)C)CC2`, the half-maximal inhibitory concentration (IC50) in test [1] was found to be 1.44 µM; in test [2] it was 3.05 µM; in test [3], 2.5 µM.

In the case of `Oc1ccc2cc1Oc1ccc(cc1)CCc1cccc(OCCCN3CCCC3)c1-c1ccc(cc1O)CC2`, the IC50 turned out to be 4.53 µM in test [1], 3.68 µM in test [2] and 2.94 µM in test [3].

Turning to `Oc1ccc2cc1Oc1ccc(cc1)CCc1ccc(CN3CCOCC3)c(O)c1-c1ccc(cc1O)CC2`, the IC50 in test [1], in test [2] and in test [3] was greater than 20 µM in each case.

With `CC(C)(C)OC(=O)N1CCN(Cc2cc3cc(c2O)Oc2ccc(cc2)CCc2ccc(CN4CCN(C(=O)OC(C)(C)C)CC4)c(O)c2-c2ccc(cc2O)CC3)CC1`, the IC50 in test [1], in test [2] and in test [3] was greater than 20 µM throughout.

For the compound `c1cc2c(c(OCCN3CCCC3)c1)-c1ccc(cc1OCCN1CCCC1)CCc1ccc(OCCN3CCCC3)c(c1)Oc1ccc(cc1)CC2`, the values for the IC50 in test [1], in test [2] and in test [3] were 1.04 µM, 0.88 µM and 1.79 µM, respectively.

`Oc1ccc2cc1Oc1ccc(cc1)CCc1cccc(OCCN3CCCCCC3)c1-c1ccc(cc1O)CC2`: the values for the IC50 in test [1], in test [2] and in test [3] were 2.98 µM, 3.03 µM and 2.73 µM, respectively.

With `CN(C)Cc1cc2cc(c1O)Oc1ccc(cc1)CCc1ccc(CN(C)C)c(O)c1-c1ccc(cc1O)CC2`, the values for the IC50 in test [1], in test [2] and in test [3] were 4.81 µM, 4.22 µM and 2.84 µM, respectively.

Take `CCN(CC)Cc1cc2cc(c1O)Oc1ccc(cc1)CCc1ccc(CN(CC)CC)c(O)c1-c1ccc(cc1O)CC2`: the IC50 in test [1] came out at 3.78 µM; in test [2], 1.05 µM; in test [3], 1.86 µM.

For the compound `c1cc2c(c(OCCCN3CCCC3)c1)-c1ccc(cc1OCCCN1CCCC1)CCc1ccc(OCCCN3CCCC3)c(c1)Oc1ccc(cc1)CC2`, the IC50 in test [1] is 1.67 µM; in test [2], 2.12 µM; in test [3], 2.13 µM.

Consider `CN(C)CCOc1cccc2c1-c1ccc(cc1O)CCc1ccc(O)c(c1)Oc1ccc(cc1)CC2`, for which the figures for the IC50 in test [1], in test [2] and in test [3] were 1.3 µM, 2.38 µM and 1.56 µM, respectively.

Regarding `CN(C)CCCOc1cccc2c1-c1ccc(cc1O)CCc1ccc(O)c(c1)Oc1ccc(cc1)CC2`, the IC50 in test [1] was found to be 1.99 µM; in test [2], 3.25 µM; in test [3], 2.61 µM.

On to `c1cc2c(c(OCCN3CCCCC3)c1)-c1ccc(cc1OCCN1CCCCC1)CCc1ccc(OCCN3CCCCC3)c(c1)Oc1ccc(cc1)CC2`, for which the IC50 amounted to 0.97 µM in test [1], 0.24 µM in test [2] and 0.56 µM in test [3].

On to `Oc1cc2ccc1-c1c(ccc(CN3CCSCC3)c1O)CCc1ccc(cc1)Oc1cc(cc(CN3CCSCC3)c1O)CC2`, for which the IC50 in test [1] stood at 10.2 µM; in test [2], 9.25 µM; in test [3], 8.35 µM.

In the case of `Oc1ccc2cc1Oc1ccc(cc1)CCc1ccc(CN3CCSCC3)c(O)c1-c1ccc(cc1O)CC2`, the IC50 in test [1] was determined as 16.3 µM; in test [2], 15.8 µM; in test [3], 13.4 µM.

In the case of `CN1CCN(Cc2cc3cc(c2O)Oc2ccc(cc2)CCc2ccc(CN4CCN(C)CC4)c(O)c2-c2ccc(cc2O)CC3)CC1`, the concentration for half-maximal inhibition (IC50) in test [1] is 2.16 µM; in test [2] it was 2.89 µM; in test [3], 3.32 µM.

Take `Oc1ccc2cc1Oc1ccc(cc1)CCc1ccc(CN3CCCC3)c(O)c1-c1ccc(cc1O)CC2`: the half-inhibitory concentration (IC50) in test [1] came out at 2.26 µM; in test [2] it was 2.41 µM; in test [3] it was 4.82 µM.

As to `Nc1cc2cc(c1O)Oc1ccc(cc1)CCc1cccc(O)c1-c1ccc(cc1O)CC2`, the IC50 in test [1], in test [2] and in test [3] was greater than 20 µM in each case.

In the case of `COc1ccc(N2CCN(Cc3cc4cc(c3O)Oc3ccc(cc3)CCc3ccc(CN5CCN(c6ccc(OC)cc6)CC5)c(O)c3-c3ccc(cc3O)CC4)CC2)cc1`, the IC50 in test [1], in test [2] and in test [3] was greater than 20 µM in each case.

As for `CCCCN(CCCC)Cc1cc2cc(c1O)Oc1ccc(cc1)CCc1ccc(CN(CCCC)CCCC)c(O)c1-c1ccc(cc1O)CC2`, the IC50 in test [1], in test [2] and in test [3] was greater than 20 µM in each case.

With `COCCN(CCOC)Cc1cc2cc(c1O)Oc1ccc(cc1)CCc1ccc(CN(CCOC)CCOC)c(O)c1-c1ccc(cc1O)CC2`, the IC50 in test [1], in test [2] and in test [3] was greater than 20 µM throughout.

As for `Oc1ccc2cc1Oc1ccc(cc1)CCc1ccc(CN3CCCCC3)c(O)c1-c1ccc(cc1O)CC2`, the results for the IC50 in test [1], in test [2] and in test [3] were 7.12 µM, 5.07 µM and 5.88 µM, respectively.

On to `CN(CCO)Cc1cc2cc(c1O)Oc1ccc(cc1)CCc1ccc(CN(C)CCO)c(O)c1-c1ccc(cc1O)CC2`, for which the values for the IC50 in test [1], in test [2] and in test [3] were 5.21 µM, 6 µM and 5.67 µM, respectively.

In the case of `Oc1cc2ccc1-c1c(ccc(CN3CCOCC3)c1O)CCc1ccc(cc1)Oc1cc(cc(CN3CCOCC3)c1O)CC2`, the IC50 in test [1], in test [2] and in test [3] was greater than 20 µM each time.

Take `c1cc2c(c(OCCN3CCOCC3)c1)-c1ccc(cc1OCCN1CCOCC1)CCc1ccc(OCCN3CCOCC3)c(c1)Oc1ccc(cc1)CC2`: the IC50 came out at 5.23 µM in test [1], 4.19 µM in test [2] and 3.43 µM in test [3].

Take `CC(C)(C)OC(=O)N1CCN(Cc2ccc3c(c2O)-c2ccc(cc2O)CCc2ccc(O)c(c2)Oc2ccc(cc2)CC3)CC1`: the IC50 in test [1], in test [2] and in test [3] was greater than 20 µM in each case.

For `Oc1ccc2cc1Oc1ccc(cc1)CCc1ccc(CN3CCN(Cc4ccccc4)CC3)c(O)c1-c1ccc(cc1O)CC2`, the IC50 in test [1], in test [2] and in test [3] was greater than 20 µM throughout.

Consider `COCCN(CCOC)Cc1ccc2c(c1O)-c1ccc(cc1O)CCc1ccc(O)c(c1)Oc1ccc(cc1)CC2`, for which the IC50 in test [1], in test [2] and in test [3] was greater than 20 µM each time.

For the compound `Oc1ccc2cc1Oc1ccc(cc1)CCc1cccc(OCCN3CCCC3)c1-c1ccc(cc1O)CC2`, the figures for the IC50 in test [1], in test [2] and in test [3] were 2.02 µM, 2.42 µM and 2.22 µM, respectively.

For the compound `CN1CCN(Cc2ccc3c(c2O)-c2ccc(cc2O)CCc2ccc(O)c(c2)Oc2ccc(cc2)CC3)CC1`, the IC50 amounted to 5.59 µM in test [1], 6.02 µM in test [2] and 3.31 µM in test [3].

In the case of `Oc1cc2ccc1-c1c(ccc(CN3CCCCC3)c1O)CCc1ccc(cc1)Oc1cc(cc(CN3CCCCC3)c1O)CC2`, the results for the IC50 in test [1], in test [2] and in test [3] were 4.85 µM, 2.04 µM and 0.66 µM, respectively.

For `O=[N+]([O-])c1cc2cc(c1O)Oc1ccc(cc1)CCc1cccc(O)c1-c1ccc(cc1O)CC2`, the IC50 in test [1], in test [2] and in test [3] was greater than 20 µM each time.

Turning to `Oc1cc2ccc1-c1c(ccc(CN3CCC(O)CC3)c1O)CCc1ccc(cc1)Oc1cc(cc(CN3CCC(O)CC3)c1O)CC2`, the IC50 was 3.26 µM in test [1], 3.95 µM in test [2] and 2.56 µM in test [3].

As to `CN(CCO)Cc1ccc2c(c1O)-c1ccc(cc1O)CCc1ccc(O)c(c1)Oc1ccc(cc1)CC2`, the IC50 in test [1] amounted to 9.07 µM; in test [2], 8.28 µM; in test [3], 9.19 µM.

Consider `c1cc2c(c(OCCN3CCCCCC3)c1)-c1ccc(cc1OCCN1CCCCCC1)CCc1ccc(OCCN3CCCCCC3)c(c1)Oc1ccc(cc1)CC2`, for which the values for the IC50 in test [1], in test [2] and in test [3] were 0.53 µM, 0.66 µM and 0.26 µM, respectively.

Consider `COc1ccc(N2CCN(Cc3ccc4c(c3O)-c3ccc(cc3O)CCc3ccc(O)c(c3)Oc3ccc(cc3)CC4)CC2)cc1`, for which the IC50 in test [1], in test [2] and in test [3] was greater than 20 µM throughout.

For the compound `Oc1cc2ccc1-c1c(ccc(CN3CCN(Cc4ccccc4)CC3)c1O)CCc1ccc(cc1)Oc1cc(cc(CN3CCN(Cc4ccccc4)CC3)c1O)CC2`, the concentration for half-maximal inhibition (IC50) in test [1], in test [2] and in test [3] was greater than 20 µM each time.

In the case of `CCN(CC)CCOc1cccc2c1-c1ccc(cc1O)CCc1ccc(O)c(c1)Oc1ccc(cc1)CC2`, the IC50 in test [1] amounted to 1.87 µM; in test [2] it was 2.73 µM; in test [3] it was 2.23 µM.

Regarding `Oc1ccc2cc1Oc1ccc(cc1)CCc1cccc(OCCN3CCOCC3)c1-c1ccc(cc1O)CC2`, the half-inhibitory concentration (IC50) was 7.49 µM in test [1], 5.02 µM in test [2] and 10.1 µM in test [3].
